Experimental data published in ChEMBL document CHEMBL1938298, “Synthesis and characterization of [¹²⁵I]2-iodo N-[(S)-{(S)-1-methylpiperidin-2-yl}(phenyl)methyl]3-trifluoromethyl-benzamide as novel imaging probe for glycine transporter 1” (Bioorg Med Chem, 2011).
The source made the active and inactive calls. No cut-off for these calls is given here.

What was measured:
[1] = test system: Liver; assay: Drug uptake in ddY mouse liver at 11.1 kBq, iv after 60 min by gamma counting; type: ADME, organism-based; conditions: in vivo, 1 h
How it was run: (§1)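 Male ddY mice (6 weeks, 30–35 g) were given about 11.1 kBq of [125I]tracer in 0.1 mL i.v. via the tail vein. At each time point the animals were killed and organs dissected, weighed and gamma-counted. Uptake is expressed as % injected dose per gram of tissue, mean ± SD, n = 5–6.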

[2] = test system: Nucleic Acid; assay: Ratio of drug level in brain to blood in ddY mouse at 11.1 kBq, iv after 5 min by gamma counting; type: ADME, organism-based
[3] = test system: Mus musculus; assay: In vivo binding affinity to GlyT1 in ddY mouse brain midbrain at 33.3 kBq, iv after 30 mins in presence of nonradioactive compound 2 mg/kg, iv administered 15 mins prior to compound administration relative to control; type: functional
[4] = test system: Lung; assay: Drug uptake in ddY mouse lung at 11.1 kBq, iv after 30 min by gamma counting; type: ADME, organism-based; conditions: in vivo, 0.5 h; how it was run: as §1
[5] = test system: Heart; assay: Drug uptake in ddY mouse heart at 11.1 kBq, iv after 0.5 min by gamma counting; type: ADME, organism-based; conditions: in vivo
How it was run: (§2)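 Male ddY mice (6 weeks, 30–35 g) received about 11.1 kBq [125I]tracer in 0.1 mL i.v. via tail vein. Killed at set times, organs dissected and weighed, radioactivity gamma counted. Reported as % injected dose/g tissue, mean ± SD, n = 5–6.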

[6] = test system: Mus musculus; assay: In vivo binding affinity to GlyT1 in ddY mouse brain medullary region at 33.3 kBq, iv after 30 mins in presence of nonradioactive compound 2 mg/kg, iv administered 15 mins prior to compound administration relative to control; type: functional, Medulla of organ
[7] = test system: Intestine; assay: Drug uptake in ddY mouse intestine at 11.1 kBq, iv after 0.5 min by gamma counting; type: ADME, organism-based; conditions: in vivo; how it was run: as §2
[8] = molecular target: T1, Sodium- and chloride-dependent glycine transporter 1 (Rattus norvegicus) (UniProt P28572); assay: Binding affinity to GlyT1 in rat brain corpus callosum at 0.03 to 0.04 nM preincubated for 20 mins in binding buffer before compound addition measured after 30 mins by autoradiography in presence of 10 mM GlyT1 substrate glycine relative to control; type: tissue-based; conditions: tested as the 125I-labelled form
T1 sequence (whole entry): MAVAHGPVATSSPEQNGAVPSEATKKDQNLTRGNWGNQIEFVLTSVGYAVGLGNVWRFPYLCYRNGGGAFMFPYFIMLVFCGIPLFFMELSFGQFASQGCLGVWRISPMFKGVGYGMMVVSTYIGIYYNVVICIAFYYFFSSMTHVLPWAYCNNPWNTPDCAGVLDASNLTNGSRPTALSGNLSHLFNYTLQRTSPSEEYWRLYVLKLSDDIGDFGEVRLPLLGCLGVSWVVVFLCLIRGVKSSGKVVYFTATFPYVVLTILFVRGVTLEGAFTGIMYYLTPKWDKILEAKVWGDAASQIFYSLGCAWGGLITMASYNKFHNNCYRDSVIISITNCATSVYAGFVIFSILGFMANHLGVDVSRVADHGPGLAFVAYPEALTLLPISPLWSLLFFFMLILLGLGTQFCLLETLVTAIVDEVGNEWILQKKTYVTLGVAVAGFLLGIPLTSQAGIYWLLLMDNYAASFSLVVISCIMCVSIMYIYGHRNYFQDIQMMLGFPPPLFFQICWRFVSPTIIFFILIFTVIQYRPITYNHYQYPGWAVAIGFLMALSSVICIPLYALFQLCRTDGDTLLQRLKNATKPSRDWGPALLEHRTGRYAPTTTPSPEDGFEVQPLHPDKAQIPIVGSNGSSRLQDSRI
How it was run: (§3)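 Rat brain sagittal sections (20 µm) preincubated 20 min at 25 °C in Tris-HCl buffer pH 7.5 (NaCl, KCl, MgCl2, CaCl2), then 30 min at 25 °C with [125I] tracer (100 kBq, 0.03–0.04 nM) plus competitor (10 µM; glycine 1 or 10 mM). Cold washes, imaging plate 3 days, ROI PSL minus background per mm². % control from ≥triplicate slices, three rats.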

[9] = molecular target: T1, Sodium- and chloride-dependent glycine transporter 1 (Rattus norvegicus); assay: Binding affinity to GlyT1 in rat brain thalamus at 0.03 to 0.04 nM preincubated for 20 mins in binding buffer before compound addition measured after 30 mins by autoradiography in presence of 1 mM GlyT1 substrate glycine relative to control; type: tissue-based; conditions: tested as the 125I-labelled form
[10] = test system: Mus musculus; assay: In vivo binding affinity to GlyT1 in ddY mouse brain thalamus at 200 kBq, iv after 60 mins by autoradiography relative to control; type: functional, organism-based; conditions: tested as the 125I-labelled form
[11] = molecular target: T1, Sodium- and chloride-dependent glycine transporter 1 (Rattus norvegicus); assay: Binding affinity to GlyT1 in rat brain striatum at 0.03 to 0.04 nM preincubated for 20 mins in binding buffer before compound addition measured after 30 mins by autoradiography in presence of 0.01 mM GlyT1 inhibitor ALX5407 relative to control; type: tissue-based; conditions: tested as the 125I-labelled form
[12] = molecular target: T1, Sodium- and chloride-dependent glycine transporter 1 (Rattus norvegicus); assay: Binding affinity to GlyT1 in rat brain corpus callosum at 0.03 to 0.04 nM preincubated for 20 mins in binding buffer before compound addition measured after 30 mins by autoradiography in presence of 0.01 mM GlyT1 inhibitor SSR504734 relative to control; type: tissue-based; conditions: tested as the 125I-labelled form; how it was run: as §3
[13] = molecular target: T1, Sodium- and chloride-dependent glycine transporter 1 (Rattus norvegicus); assay: Binding affinity to GlyT1 in rat brain medullary region at 0.03 to 0.04 nM preincubated for 20 mins in binding buffer before compound addition measured after 30 mins by autoradiography in presence of 0.01 mM GlyT1 inhibitor HPCP relative to control; type: tissue-based; conditions: tested as the 125I-labelled form; how it was run: as §3
[14] = molecular target: T1, Sodium- and chloride-dependent glycine transporter 1 (Rattus norvegicus); assay: Binding affinity to GlyT1 in rat brain medullary region at 0.03 to 0.04 nM preincubated for 20 mins in binding buffer before compound addition measured after 30 mins by autoradiography in presence of 0.01 mM GlyT1 inhibitor ALX5407 relative to control; type: tissue-based; conditions: tested as the 125I-labelled form; how it was run: as §3
[15] = molecular target: T1, Sodium- and chloride-dependent glycine transporter 1 (Rattus norvegicus); assay: Binding affinity to GlyT1 in rat brain hippocampus at 0.03 to 0.04 nM preincubated for 20 mins in binding buffer before compound addition measured after 30 mins by autoradiography in presence of 0.01 mM GlyT1 inhibitor ALX5407 relative to control; type: tissue-based; conditions: tested as the 125I-labelled form; how it was run: as §3
[16] = molecular target: T1, Sodium- and chloride-dependent glycine transporter 1 (Rattus norvegicus); assay: Binding affinity to GlyT1 in rat brain midbrain at 0.03 to 0.04 nM preincubated for 20 mins in binding buffer before compound addition measured after 30 mins by autoradiography in presence of GlyT1 inhibitor N-Me-SSR504734 relative to control; type: tissue-based; conditions: tested as the 125I-labelled form
[17] = test system: Mus musculus; assay: In vivo binding affinity to GlyT1 in ddY mouse brain hippocampus at 33.3 kBq, iv after 30 mins in presence of SSR504734 2 mg/kg, iv administered 15 mins prior to compound administration relative to control; type: functional, organism-based; parameters: dose 2 mg/kg; conditions: tested as the 125I-labelled form
How it was run: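 Blocking study in male ddY mice (6 weeks, 30–35 g). The blocker (2 mg/kg in 30% DMSO/saline) was injected i.v. 15 min before about 33.3 kBq [125I]tracer i.v.; mice were killed at 30 or 60 min. Brains were divided into cortex, corpus callosum, hippocampus, thalamus, midbrain, medulla and cerebellum, weighed and gamma-counted as % dose/g. Values are mean ± SD, n = 5–6, compared to control by Kruskal–Wallis with Dunn's post-test.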

[18] = molecular target: T1, Sodium- and chloride-dependent glycine transporter 1 (Rattus norvegicus); assay: Binding affinity to GlyT1 in rat brain medullary region at 0.03 to 0.04 nM preincubated for 20 mins in binding buffer before compound addition measured after 30 mins by autoradiography in presence of GlyT1 inhibitor N-Me-SSR504734 relative to control; type: tissue-based; conditions: tested as the 125I-labelled form; how it was run: as §3

Row | Drug uptake [1] [% ID/g] | Ratio [2] | Drug uptake [4] [% ID/g] | Drug uptake [5] [% ID/g] | Drug uptake [7] [% ID/g] | Activity [8] [%] | Activity [9] [%] | Activity [11] [%] | Activity [12] [%] | Activity [13] [%] | Activity [14] [%] | Activity [15] [%] | Activity [16] [%] | Activity [18] [%] | Compound | Activity [3] [%] | Activity [6] [%] | Activity [10] | Activity [17]
1 | 16.04 | 1.57 | 17.07 | 8.19 | 0.81 |  |  |  |  |  |  |  |  |  | CN1CCCC[C@H]1[C@@H](NC(=O)c1cccc(C(F)(F)F)c1[125I])c1ccccc1 | 48 | 53 |  | 
2 |  |  |  |  |  | 39.6 | 108 | 46.7 | 21.8 | 20.5 | 25.3 | 63.2 | 25.3 | 20.6 | CN1CCCC[C@H]1[C@@H](NC(=O)c1cccc(C(F)(F)F)c1I)c1ccccc1 |  |  | Active | inactive
